# Laboratory results reported in ChEMBL document CHEMBL4219224, “Structure based drug design and in vitro metabolism study: Discovery of N-(4-methylthiophenyl)-N,2-dimethyl-cyclopenta[d]pyrimidine as a potent microtubule targeting agent” (Bioorg Med Chem, 2018).
# Experiments:
# [1] = Induction of microtubule depolymerization in rat A10 cells by indirect immunofluorescence method; format: cell-based
# Summary of the method: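 A-10 cells, which arrest in interphase, used to score loss of interphase microtubules. EC50 values calculated per an earlier method, minimum of three independent experiments.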
# [2] = Inhibition of bovine brain tubulin polymerization assessed as reduction in tubulin assembly pretreated for 15 mins followed by GTP addition by spectrophotometric method; parameters: species or system Bos taurus
# Summary of the method: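 Placed on ice, then 0.4 mM GTP (final) added. Turbidity read at 350 nm after a jump from 0 °C to 30 °C.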
# Bos taurus = species: Bos taurus; assay: Inhibition of [3H]colchicine binding to bovine brain tubulin at 5 uM measured after 10 mins by scintillation counting method relative to control
# Summary of the method: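 Reactions of 0.1 mL held 1.0 μM bovine brain tubulin, 5.0 μM [3H]colchicine, inhibitor at 1.0 or 5.0 μM, colchicine-binding stabilizing components and 5% DMSO, assembled on ice with tubulin added last. Incubated 10 min at 37 °C, stopped with ice water, filtered through DEAE-cellulose filters. Bound radiolabel counted by scintillation.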
# SK-OV-3 [3] = assay: Antiproliferative activity against human SKOV3 cells by SRB assay; format: functional, cell-based
# [4] = Antiproliferative activity against human SKOV3-MDR1-M6/6 cells by SRB assay; format: functional
# [5] = Resistance index, ratio of IC50 for human SKOV3-MDR1-M6/6 cells to IC50 for human SKOV3 cells; format: functional
# Summary of the method: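 Antiproliferative IC50 by SRB assay (cellular protein) in each isogenic pair: SK-OV-3 parental versus Pgp-expressing, and parental HeLa versus wild-type βIII-tubulin-expressing HeLa. Rr is the IC50 ratio of the modified line to the parental line. At least three independent experiments, each in triplicate, mean ± SD.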
# A549 = assay: Growth inhibition of human A549/ATCC cells incubated for 48 hrs by sulforhodamine B assay; format: functional; details: A549, 48 h
# EKVX = assay: Growth inhibition of human EKVX cells incubated for 48 hrs by sulforhodamine B assay; format: functional
# HOP-92 = assay: Growth inhibition of human HOP92 cells incubated for 48 hrs by sulforhodamine B assay; format: functional; details: HOP-92, 48 h
# NCI-H23 = assay: Growth inhibition of human NCI-H23 cells incubated for 48 hrs by sulforhodamine B assay; format: functional; details: NCI-H23, 48 h
# NCI-H522 = assay: Growth inhibition of human NCI-H522 cells incubated for 48 hrs by sulforhodamine B assay; format: functional; details: NCI-H522, 48 h
# SF-268 = assay: Growth inhibition of human SF268 cells incubated for 48 hrs by sulforhodamine B assay; format: functional; details: SF-268, 48 h
# SF-295 = assay: Growth inhibition of human SF295 cells incubated for 48 hrs by sulforhodamine B assay; format: functional; details: SF-295, 48 h
# U-251 = assay: Growth inhibition of human U251 cells incubated for 48 hrs by sulforhodamine B assay; format: functional; details: U-251, 48 h
# 786-0 = assay: Growth inhibition of human 786-0 cells incubated for 48 hrs by sulforhodamine B assay; format: functional; details: 786-0, 48 h
# A498 = assay: Growth inhibition of human A498 cells incubated for 48 hrs by sulforhodamine B assay; format: functional; details: A498, 48 h
# ACHN = assay: Growth inhibition of human ACHN cells incubated for 48 hrs by sulforhodamine B assay; format: functional
# COLO 205 = assay: Growth inhibition of human COLO205 cells incubated for 48 hrs by sulforhodamine B assay; format: functional; details: COLO 205, 48 h
# HCT-116 = assay: Growth inhibition of human HCT116 cells incubated for 48 hrs by sulforhodamine B assay; format: functional; details: HCT-116, 48 h
# HCT-15 = assay: Growth inhibition of human HCT15 cells incubated for 48 hrs by sulforhodamine B assay; format: functional; details: HCT-15, 48 h
# IGROV-1 = assay: Growth inhibition of human IGROV1 cells incubated for 48 hrs by sulforhodamine B assay; format: functional; details: IGROV-1, 48 h
# OVCAR-4 = assay: Growth inhibition of human OVCAR4 cells incubated for 48 hrs by sulforhodamine B assay; format: functional; details: OVCAR-4, 48 h
# OVCAR-5 = assay: Growth inhibition of human OVCAR5 cells incubated for 48 hrs by sulforhodamine B assay; format: functional; details: OVCAR-5, 48 h
# SK-OV-3 [6] = assay: Growth inhibition of human SKOV3 cells incubated for 48 hrs by sulforhodamine B assay; format: functional; details: SK-OV-3, 48 h
# MDA-MB-435 = assay: Growth inhibition of human MDA-MB-435 cells incubated for 48 hrs by sulforhodamine B assay; format: functional; details: MDA-MB-435, 48 h
# SK-MEL-2 = assay: Growth inhibition of human SK-MEL-2 cells incubated for 48 hrs by sulforhodamine B assay; format: functional; details: SK-MEL-2, 48 h
# SK-MEL-28 = assay: Growth inhibition of human SK-MEL-28 cells incubated for 48 hrs by sulforhodamine B assay; format: functional; details: SK-MEL-28, 48 h
# SK-MEL-5 = assay: Growth inhibition of human SK-MEL-5 cells incubated for 48 hrs by sulforhodamine B assay; format: functional; details: SK-MEL-5, 48 h
# PC-3 = assay: Growth inhibition of human PC3 cells incubated for 48 hrs by sulforhodamine B assay; format: functional; details: PC-3, 48 h
# DU-145 = assay: Growth inhibition of human DU145 cells incubated for 48 hrs by sulforhodamine B assay; format: functional; details: DU-145, 48 h
# MCF7 = assay: Growth inhibition of human MCF7 cells incubated for 48 hrs by sulforhodamine B assay; format: functional; details: MCF7, 48 h
# MDA-MB-231 = assay: Growth inhibition of human MDA-MB-231 cells incubated for 48 hrs by sulforhodamine B assay; format: functional; details: MDA-MB-231, 48 h
# BT-549 = assay: Growth inhibition of human BT549 cells incubated for 48 hrs by sulforhodamine B assay; format: functional; details: BT-549, 48 h
# CCRF-CEM = assay: Growth inhibition of human CCRF-CEM cells incubated for 48 hrs by sulforhodamine B assay; format: functional
# HL-60(TB) = assay: Growth inhibition of human HL-60(TB) cells incubated for 48 hrs by sulforhodamine B assay; format: functional; details: HL-60, 48 h
# K562 = assay: Growth inhibition of human K562 cells incubated for 48 hrs by sulforhodamine B assay; format: functional; details: K562, 48 h
# MOLT-4 = assay: Growth inhibition of human MOLT4 cells incubated for 48 hrs by sulforhodamine B assay; format: functional; details: MOLT-4, 48 h
# RPMI-8226 = assay: Growth inhibition of human RPMI8226 cells incubated for 48 hrs by sulforhodamine B assay; format: functional; details: RPMI-8226, 48 h
# [7] = Stability in human liver microsome assessed as parent compound remaining at 20 uM after 60 mins in presence of NADPH by LC-MS/MS analysis; format: ADME; details: liver microsomes, read-out: Stability
# Summary of the method: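 Human liver microsomes (both genders; 1.0 mg/mL) in 100 mM PBS pH 7.4 with 3 mM MgCl2 and 10 mM NADPH, preincubated at 37 °C. Reaction started with compound at 20 μM final (from DMSO stock); propranolol 5 μM as control. Aliquots at 0 and 60 min quenched in ice-cold ACN. Analysed by LC/MS/MS on a C18 column, 5–75% B gradient over 30 min, ESI.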
smiles,measurement,setting,value
CSc1ccc(N(C)c2nc(C)nc3c2CCC3)cc1,EC50,[1],13 nM
same,IC50,[2],1300 nM
same,inhibition,Bos taurus,92%
same,IC50,SK-OV-3 [3],7.2 nM
same,IC50,[4],9.3 nM
same,Ratio IC50,[5],1.3
same,GI50,A549,< 10 nM
same,GI50,EKVX,< 10 nM
same,GI50,HOP-92,< 10 nM
same,GI50,NCI-H23,< 10 nM
same,GI50,NCI-H522,< 10 nM
same,GI50,SF-268,< 10 nM
same,GI50,SF-295,< 10 nM
same,GI50,U-251,< 10 nM
same,GI50,786-0,< 10 nM
same,GI50,A498,< 10 nM
same,GI50,ACHN,< 10 nM
same,GI50,COLO 205,< 10 nM
same,GI50,HCT-116,< 10 nM
same,GI50,HCT-15,< 10 nM
same,GI50,IGROV-1,< 10 nM
same,GI50,OVCAR-4,< 10 nM
same,GI50,OVCAR-5,> 10000 nM
same,GI50,SK-OV-3 [6],< 10 nM
same,GI50,MDA-MB-435,< 10 nM
same,GI50,SK-MEL-2,< 10 nM
same,GI50,SK-MEL-28,> 10000 nM
same,GI50,SK-MEL-5,< 10 nM
same,GI50,PC-3,< 10 nM
same,GI50,DU-145,< 10 nM
same,GI50,MCF7,< 10 nM
same,GI50,MDA-MB-231,< 10 nM
same,GI50,BT-549,< 10 nM
same,GI50,CCRF-CEM,< 10 nM
same,GI50,HL-60(TB),< 10 nM
same,GI50,K562,< 10 nM
same,GI50,MOLT-4,< 10 nM
same,GI50,RPMI-8226,< 10 nM
same,"remaining at 1 h, 20 µM",[7],46.4%
